An excerpt weighted towards active compounds, which were near 1.8% of everything screened.
CHOP UPR activ = apoptotic UPR (CHOP) activation. 330,000 tested, 0.34% active. activation, % at 10 µM. CHO-CHOP luciferase reporter, luminescence; percent of tunicamycin response over DMSO baseline;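 active = at 10 µM dose, activation of 40% or more, normalized to positive control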
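Dosing – one dose, 10 µM in 0.5% DMSO · System – CHO-CHOP cells, stable luciferase reporter of PERK-eIF2a-CHOP signalling · Input – 500 cells/well · Control set – tunicamycin 10 µg/mL final as positive, DMSO-only wells as negative · Timing – 6 h compound treatment, 37 °C · Measure – % activation vs tunicamycin · Technique – luminescence read with Steady-Glo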
Jurkat NFkB inh = lowers PMA/ionomycin-induced NF-kB signal in Jurkat cells; PMA/ionomycin-induced NF-kB luciferase reporter, luminescence; inhibition, % at 4 µM; 330,000 tested, 0.53% active; in the data active = inhibition above about 50%
697 NFkB inh = inhibitors of the PMA/ionomycin-induced NF-kB reporter in 697 B cells; 697 B-cell NF-kB luciferase reporter, 16 h; inhibition, % at 4 µM; 330,000 tested, 0.33% active; in the data active = inhibition above about 35%
UPR XBP1 act = activators of adaptive arm of unfolded protein response (XBP1) | CHO-XBP1 luciferase reporter, IRE1-XBP1 UPR activation, luminescence; percent of tunicamycin response, DMSO as zero | activation, % at 20 µM | 330,000 tested, 0.33% active;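 active = versus positive control, 20 µM dose yields 30% or more activation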
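Signal: luciferase luminescence; Assay system: CHO-XBP1 luciferase reporter cells; Amount: one thousand reporter cells per well; Dosing: 20 µM single concentration, DMSO 1%; Benchmarks: high control tunicamycin 10 µg/mL final, low control DMSO vehicle only; Schedule: 6 h compound exposure at 37 °C, 5% CO2; Evaluation: percent activation relative to tunicamycin reference.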
CRFBP-R2 block = antagonists of CRF-binding protein/CRF-R2 receptor complex | HEK293 CRF-R2/CRF-BP, CRF-induced calcium fluorescence | inhibition, % at 11.8 µM | 350,000 tested, 0.59% active | AID 588475;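 active = inhibition of the ligand-induced calcium signal above about 50% at the single tested concentration, limit read from the data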
UPR CHOP confirm = confirmation of apoptotic unfolded protein response (CHOP) activators | shares compounds with CHOP UPR activ | CHO-CHOP cells, CHOP-luciferase reporter luminescence; percent of tunicamycin response, DMSO as zero | activation, % at 10 µM | 1,000 tested, 64% active; in the data active = activation above about 33%
Each line names hits and unclear results; the compound was inactive in the other large screens (follow-up assays come after a bar, where shown).

Oc1c(Cl)cc(CN2CCOCC2)c2cccnc12	CHOP UPR activ 134 | UPR CHOP confirm 128
CCOC(=O)c1ccc(N=C2C(=S)N(c3ccc(C(=O)OCC)cc3)C(=N)N2/N=C/c2ccccc2)cc1	CHOP UPR activ 53 | UPR CHOP confirm 37
O=C(Nc1ccc(O)c2c(=O)cc(-c3cccc(Cl)c3)oc12)c1ccccc1Cl	CHOP UPR activ 52 | UPR CHOP confirm 46
Cc1noc(NS(=O)(=O)c2ccc(NC(=O)c3ccc(Cl)c(S(=O)(=O)N(C)c4ccccc4)c3)cc2)c1C	none
Cc1cc(-c2nnc(SCC(=O)Nc3ccccc3C(F)(F)F)o2)c(C)n1-c1ccccc1	none
COc1cccc(OCC(=O)Nc2ccncc2)c1	none
CC[C@@H](C)[C@H](NC(=O)OC(C)(C)C)c1nnc(S(=O)(=O)Cc2cc(C)ccc2C)o1	CHOP UPR activ 225.4 | UPR CHOP confirm 100.3
CC(C)c1ccc(/C=C(\c2nc3ccccc3[nH]2)S(=O)(=O)c2ccccc2)cc1	CHOP UPR activ 69 | UPR CHOP confirm 106
NS(=O)(=O)c1cccc(NC(=O)c2ccccc2NS(=O)(=O)c2ccc(F)cc2)c1	none
Oc1c(CN2CCc3ccccc3C2)cc(Cl)c2cccnc12	CHOP UPR activ 86 | UPR CHOP confirm 325
Cc1ccc(-c2nc(SCC(=O)Nc3cc(C)on3)c3c(=O)n(C)c(=O)n(C)c3n2)cc1	CHOP UPR activ 58 | UPR CHOP confirm 104
CC(OC(=O)c1c[nH]c2ccccc12)C(=O)N1CCCC1 (centres undefined)	CHOP UPR activ 90 | UPR CHOP confirm inactive
O=C(NCCc1ccc(F)cc1)c1coc(=O)c(Br)c1	CHOP UPR activ 125 | UPR CHOP confirm 88
COc1ccc(CCNC(=O)c2cc3c(=O)n4cccc(C)c4nc3n(Cc3ccco3)c2=N)cc1OC	CHOP UPR activ 245 | UPR CHOP confirm inactive
N#CC(C#N)=C1C=CC=CN1/C(=C\c1ccccc1)C(=O)c1cccs1	CHOP UPR activ 122 | UPR CHOP confirm 119
Nc1ccn([C@@H]2O[C@H](CNCc3cccc4c3sc3ccccc34)[C@@H](O)[C@H]2O)c(=O)n1	none (no result: CHOP UPR activ, Jurkat NFkB inh, 697 NFkB inh, UPR XBP1 act)
COC(=O)C1=C(C)N(c2cc(C)cc(C)c2)/C(=C/c2ccc(O)cc2)C1=O	none
COc1ccc(-c2cc(C3CCN(c4cc(Cl)nc(N)n4)CC3)[nH]n2)cc1	none
O=C(Oc1c(CN2CCOCC2)cc(Cl)c2cccnc12)c1ccccc1F	CHOP UPR activ 79 | UPR CHOP confirm 70
CCOc1cc(C2c3c(-c4ccccc4)n[nH]c3C(=O)N2c2ccc(C(=O)O)cc2)ccc1O (centres undefined)	CHOP UPR activ 45 | UPR CHOP confirm inactive
S=C(Nc1ccccc1)c1ccccn1	CHOP UPR activ 117 | UPR CHOP confirm 149
CCCS(=O)(=O)c1ccc(COC(=O)Cc2ccc([N+](=O)[O-])cc2)cc1	none
O=C(c1cccs1)N1C[C@@H](n2cc(C3CC3)nn2)[C@H](O)C[C@@H]1c1ccccc1	none (no result: CHOP UPR activ, Jurkat NFkB inh, 697 NFkB inh, UPR XBP1 act)
Cn1c(SCC(=O)NCC2CCCO2)ncc(C(=O)Nc2ccc(Cl)cc2)c1=O (centres undefined)	CHOP UPR activ 158 | UPR CHOP confirm 138
O=C(CCl)Nc1cc(S(=O)(=O)N2CCCCCC2)ccc1Cl	CHOP UPR activ 82.7 | UPR CHOP confirm 70.3
O=c1oc(-c2ccc(O)c(O)c2)cc2cccc(O)c12	CHOP UPR activ 53.8 | UPR CHOP confirm inactive
Cc1cc(-c2ccc([N+](=O)[O-])cc2)nc2ccccc12	none
COc1ccc(CC(=O)NC2CCS(=O)(=O)C2)cc1 (centres undefined)	none
CCOc1ccccc1C=C1SC(=S)N(CC)C1=O	none (no result: CHOP UPR activ, Jurkat NFkB inh, 697 NFkB inh, UPR XBP1 act)
Oc1c(CN2CCCCC2)cc(Br)c2cccnc12	CHOP UPR activ 88 | UPR CHOP confirm 125
c1ccc(CN2CCOCC2)cc1	none
Cn1c(SCC(=O)Nc2ccccc2Oc2ccccc2)nnc1C1CC1	none
O=C(c1cn(-c2ccccc2)nc1-c1ccncc1)n1nnc2ccccc21	CHOP UPR activ 99 | UPR CHOP confirm inactive
CCN1CCN(Cc2nnc(-c3ccc(C)cc3)o2)CC1	none
CC(=O)c1cccc(NC(=O)CSc2ncc(C(=O)Nc3ccccc3)c(=O)n2C)c1	CHOP UPR activ 299 | UPR CHOP confirm 460
CCOC(=O)c1cc(C#N)c(SC)nc1C	none
COc1ccc(NS(=O)(=O)c2ccc(-c3coc(C)n3)cc2)cc1	none
Cc1ccc(S(=O)(=O)Nc2ccc(S(=O)(=O)Nc3nccs3)cc2)cc1C	none
Cc1ccc(S(=O)(=O)N2CCC(C(=O)OCC(=O)N(Cc3ccccc3)C(C)C)CC2)cc1C	none (no result: CHOP UPR activ, Jurkat NFkB inh, 697 NFkB inh, UPR XBP1 act)
CC(NC(=O)CN(c1cccc(C(F)(F)F)c1)S(=O)(=O)c1ccc(Cl)c([N+](=O)[O-])c1)c1ccccc1 (centres undefined)	CHOP UPR activ 104 | UPR CHOP confirm 140
CCc1ccc(OCC(=O)NNC(=O)c2cnccn2)c(Br)c1	none
C=CCN=C1S/C(=C/c2ccc([N+](=O)[O-])cc2)C(=O)N1CC=C	none
Cc1cc(=O)n2[nH]c(N)c(N=Nc3ccccc3F)c2n1	none
COc1ccc(Cl)cc1NC(=O)CCCn1c(=O)c2cccn2c2cccnc21	none (no result: CHOP UPR activ, Jurkat NFkB inh, 697 NFkB inh, UPR XBP1 act)
CCSC1(SCC)N=C(N)C2(C#N)C(c3ccc(OC)c(OC)c3OC)C12C#N (centres undefined)	CHOP UPR activ 214 | UPR CHOP confirm 307
CCN1C(=O)/C(=C2/C(=O)N3c4c(cc(OC(C)=O)cc42)C(C)=CC3(C)C)SC1=S	none
CC(=O)N(\C=C/C=C/C=C1\Sc2ccccc2C1=O)c1ccccc1	CHOP UPR activ 64 | UPR CHOP confirm 35
COc1cccc(-c2nnc(SCC(=O)Nc3cc(C)on3)o2)c1	none
O=C(N/N=C/c1ccccn1)c1cc(-c2ccccc2)nc2ccccc12	CHOP UPR activ 133 | UPR CHOP confirm 131
O=C(Nc1ccccc1F)c1coc(=O)c(Br)c1	none
C=CCN1C(=O)/C(=C2/Sc3ccc(OC)cc3N2CC)SC1=S	none
COC(=O)c1ccccc1OCC(=O)N1CCN(c2ccc(F)cc2)CC1	none
CC(NC(=O)COc1ccccc1Cl)c1ccccc1 (centres undefined)	none
CC(C)[C@H](NC(=O)OC(C)(C)C)c1nnc(S(=O)(=O)Cc2c(F)cccc2Cl)o1	CHOP UPR activ 133.9 | UPR CHOP confirm 95.0
COc1ccc(C(=O)Nc2nc3ccccc3s2)cc1OC	none
COc1ccc(C(=O)Cn2c(C(=O)/C=C/c3ccccc3)nc3ccccc32)cc1	CHOP UPR activ 314 | UPR CHOP confirm 348

High-throughput results as filed in PubChem.
